Data: ChEMBL document CHEMBL3232811, “Mineralocorticoid receptor antagonists: identification of heterocyclic amide replacements in the oxazolidinedione series” (Bioorg Med Chem Lett, 2014)

Assays:
Format in all cases: ADME, organism-based
Conditions in all cases: in vivo
[1] = Oral bioavailability in rat at 2 mg/kg
Procedure, shortened: (§1)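 Rat PK: compound formulated at 1 mg/mL in PEG 200:water (70:30). Dosed iv at 1 mg/kg (n = 2) and orally at 2 mg/kg (n = 3). Blood concentrations measured by LC/MS/MS after protein precipitation with acetonitrile.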

Rattus norvegicus = assay: Dose normalized AUC in rat at 1 mg/kg, iv; set-up: dose 1 mg/kg, route intravenous; procedure, shortened: as §1
[2] = Volume of distribution in rat at 1 mg/kg, iv and 2 mg/kg, po; procedure, shortened: as §1

bioavailability [1] [%] | AUC/dose (Rattus norvegicus) [µM·kg·h/mg] | Vd [2] [L/kg] | SMILES
44 | 3.7 | 1.2 | COc1cc(OC)cc(-c2nnc([C@@]3(Cc4ccccc4)OC(=O)N([C@H](C)c4ccccc4)C3=O)o2)c1
89 | 4.4 | 1 | C[C@H](c1ccccc1)N1C(=O)O[C@](Cc2ccccc2)(c2nnc(C3(c4ccccc4)CC3)o2)C1=O
